SIAE inh – human SIAE inhibitors, primary screen, biochemical, fluorescence polarization, FP-Rh probe, 1536-well HTS | inhibition, % at 9.66 µM | AID 1053197, 2014 | Sialate O-acetylesterase (Homo sapiens), Q9HAT2 | SIAE FP-Rh probe binding | 370,000 tested, 0.69% active;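 active = inhibition above a cutoff: mean of compounds within the control limits plus 3 SD of those, cut at about 17% in these data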;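 also: 0% = plate median of compound wells and 100% = probe without SIAE protein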
Target sequence (Q9HAT2 whole entry, looked up): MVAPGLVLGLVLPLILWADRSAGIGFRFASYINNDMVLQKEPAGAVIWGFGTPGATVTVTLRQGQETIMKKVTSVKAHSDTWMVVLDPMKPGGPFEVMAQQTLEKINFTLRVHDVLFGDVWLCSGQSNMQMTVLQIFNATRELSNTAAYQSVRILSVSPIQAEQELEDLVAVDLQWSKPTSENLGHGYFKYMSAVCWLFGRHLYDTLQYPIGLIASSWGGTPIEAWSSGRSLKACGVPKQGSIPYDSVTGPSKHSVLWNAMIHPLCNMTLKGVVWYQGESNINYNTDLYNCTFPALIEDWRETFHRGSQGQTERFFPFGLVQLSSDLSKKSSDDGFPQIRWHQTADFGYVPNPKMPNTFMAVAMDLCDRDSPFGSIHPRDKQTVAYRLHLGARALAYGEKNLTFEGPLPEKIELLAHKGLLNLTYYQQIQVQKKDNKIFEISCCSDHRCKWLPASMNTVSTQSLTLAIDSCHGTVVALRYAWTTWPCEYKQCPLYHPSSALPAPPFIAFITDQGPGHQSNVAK
mABHD4 FP – ABHD4 inhibitors, primary screen, biochemical, fluorescence polarization, mouse | purified mABHD4, FP-Rh probe fluorescence polarization | inhibition, % at 8.92 µM | 370,000 tested, 0.54% active | AID 720543, 2013;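 active = inhibition exceeding the mean over every tested compound plus 3 SD, cut at about 30% in these data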;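 also: 0% = plate median of compound wells and 100% = S159A mutant with DMSO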
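Material: mouse ABHD4 enzyme, wild type; Benchmarks: S159A mutant high control, sample median low control; Buffer or medium: HEPES pH 7.0, NaCl, Pluronic buffer; Signal: fluorescence polarization; Read-out: percent inhibition of probe binding, normalized to plate controls; Timing: pre-incubation 45 min, probe exposure 60 min, at 25 °C; Dosing: 8.92 µM, single dose.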
TDP2 inh – human TDP2 enzyme inhibitors, primary screen, biochemical, epi absorbance, recombinant enzyme. Tyrosyl-DNA phosphodiesterase 2 (Homo sapiens), O95551. T5PNP hydrolysis, p-nitrophenol absorbance 415 nm. inhibition, % at 12.8 µM. 370,000 tested, 0.34% active;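 active = inhibition above the mean of all tested compounds plus 3 SD, set per campaign, cut at about 25% in these data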;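 also: 0% = DMSO with enzyme and 100% = buffer with substrate but no TDP2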
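test system = human TDP2 enzyme | input = TDP2 enzyme at 120 nM final | medium = 50 mM Tris-HCl pH 7.5 with Mg2+, KCl, DTT, BSA | also added = T5PNP substrate, 5 mM | times = 2 h at 37 °C | technique = epi absorbance | benchmarks = high control without enzyme, low control DMSO plus TDP2 | replication = each compound tested once, singlicate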
PAD4 inh – human PAD4 inhibitors, primary screen, biochemical, fluorescence polarization, 1536-well format | Protein-arginine deiminase type-4 (Homo sapiens), Q9UM07 | recombinant PAD4, RCA probe fluorescence polarization | inhibition, % at 6.36 µM | 330,000 tested, 0.41% active;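 active = percent inhibition above a cutoff equal to the mean of all tested compounds plus 3 SD, cut at about 15% in these data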;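 also: 0% = PAD4 with RCA probe and DMSO and 100% = probe without PAD4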
HTRA1 inhibitor – HTRA1 serine protease inhibitors, primary screen, biochemical, fluorescence polarization, HTS. Q92743. recombinant HTRA1, FP-rhodamine activity-based probe. inhibition, % at 5.96 µM. 340,000 tested, 0.5% active; in the data active = inhibition above about 36%;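 also: 0% = enzyme with DMSO and 100% = wells lacking enzyme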
TCR CD3 inh – inhibitors of human TCR-CD3 interaction, primary screen, biochemical, fluorescence, TAMRA-labeled TCR probe; 360,000 tested, 0.37% active; T-cell receptor (TCR); AID 651800, 2012; inhibition, % at 9.4 µM;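 also: recombinant mutant TCR 2C K166C tagged with TAMRA read by polarization; 0% = receptor in buffer alone and 100% = receptor with positive control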
PAD4 confirm – human PAD4 inhibitors, confirmation, biochemical, fluorescence polarization; shares compounds with PAD4 inh; recombinant PAD4, RCA probe fluorescence polarization; inhibition, % at 6.36 µM; 1,200 tested, 28% active; AID 488796, 2010;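 active = mean inhibition across replicates above the hit cutoff set by the earlier primary screen, cut at about 15% in these data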;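 also: inhibitors block active-site labeling by the probe so polarization falls; 0% = PAD4 with probe and DMSO and 100% = probe without PAD4 enzyme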
BSA TAMRA ctr – compounds interfering with TAMRA-BSA probe, counter-screen for TCR-CD3 interaction inhibitor project, biochemical, fluorescence, TAMRA-labeled BSA; 1,200 tested, 10% active; TAMRA-labeled BSA probe fluorescence counterscreen; inhibition, % at 9.4 µM; shares compounds with TCR CD3 inh; in the data active = inhibition above about 23%;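 also: 0% = buffer low control and 100% = reference high control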
TCR-CD3 conf – TCR-CD3 interaction inhibitors, retest, confirmation, biochemical, fluorescence, TAMRA-labeled TCR probe. shares compounds with TCR CD3 inh. TAMRA-labeled TCR probe fluorescence binding assay. inhibition, % at 9.4 µM. 1,200 tested, 48% active
TDP2 inh conf – human TDP2 enzyme inhibitors, retest, confirmation, biochemical, epi absorbance, recombinant enzyme; shares compounds with TDP2 inh; absorbance read-out; inhibition, % at 12.8 µM; 1,100 tested, 22% active; AID 743263, 2014; in the data active = inhibition above about 25%;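 also: 0% = vehicle with enzyme and 100% = no enzyme buffer only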
* = called active by the depositor; / = not tested or not shown. Only some compounds are listed: those with a hit (about 2% of all), similar ones and a draw of the others. Rule as the data show it, unless noted: active = inhibition above about 19%; inactive = the rest.

SMILES	SIAE inh	mABHD4 FP	TDP2 inh	PAD4 inh	HTRA1 inhibitor	TCR CD3 inh	PAD4 confirm	TDP2 inh conf	others
Cc1ccc(C2C(C#N)=C(N)Oc3n[nH]c(-c4cccs4)c32)cc1 (centres undefined)	4	8	32*	41*	-11	-6	-12	11
CCC(C)(O)C(=O)N[C@H]1CCCN1C(=O)/C=C/c1ccccc1 (some centres undefined)	-7	-12	-19	2	-7	-8	/	/
COc1cc(Br)c(C(=O)c2nccc3cc(OC)c(OC)cc23)cc1OC	-4	4	91*	73*	12	-1	59*	56*
CC(=O)Nc1ccc(S(=O)(=O)/N=C2\C(=O)c3ccccc3C([O-])=C2n2cc[n+](-c3ccccn3)c2)cc1	4	17	37*	32*	14	7	2	23
CC(C)c1cc(C(=O)N2CCCC(CCC(=O)N3CCN(c4ccccn4)CC3)C2)no1 (centres undefined)	-8	4	1	-4	1	-5	/	/
CCOc1cc(N2CCOCC2)c(OCC)cc1NC(=O)CSc1ncccc1C(=O)O	5	18	30*	39*	7	-3	2	5
COc1cc(/C=N/Nc2nncn2/N=C/c2ccc(O)c(OC)c2)ccc1O	7	-1	67*	43*	2	-1	7	7
COc1cccc(C(c2c(C)[nH]n(-c3ccccc3)c2=O)c2c(C)[nH]n(-c3ccccc3)c2=O)c1O	6	19	80*	64*	10	-10	-3	6
CCN(C(=O)COC(=O)c1c(NC(C)=O)sc(C)c1C)c1c(N)n(Cc2ccccc2)c(=O)[nH]c1=O	-20	6	2	/	4	3	/	/
COc1cccc(C(c2c(C)[nH]n(-c3ccccc3)c2=O)c2c(C)[nH]n(-c3ccccc3)c2=O)c1OC	9	4	89*	72*	4	6	3	32*
COc1ccc(NS(=O)(=O)c2cc([N+](=O)[O-])ccc2NN=Cc2ccccc2OCC(=O)O)cc1	-7	6	-9	-2	-16	7	/	/
CC(OC(=O)c1cccs1)C(=O)Nc1nc(-c2ccccc2)cs1 (centres undefined)	-6	-14	4	-3	-21	1	/	/
O=C(O)c1ccc(NC2=C(n3nnc4ccccc43)C(=O)c3ccccc3C2=O)cc1	-5	0	34*	17*	12	-4	3	41*
CCOC(=O)CNC(=O)CSc1nnc(-c2ccc(C(C)(C)C)cc2)n1-c1ccc(Cl)cc1	-1	-6	-2	/	/	/	/	/
CC(=O)c1sc(NC(=O)CSC(C)C(=O)Nc2cc(C)on2)nc1-c1ccccc1 (centres undefined)	2	-3	3	3	-3	2	/	/
COC(=O)[C@]12C[C@H](CC(=O)NCc3cccc4ccccc34)C(=O)N(CCC3=CCCCC3)C1=C[C@H](C(C)C)O[C@@H]2C1CC1	3	2	8	/	/	/	/	/
CC(C)c1ccc(NC(=O)C2CCCCC2C(=O)O)cc1 (centres undefined)	4	-7	-4	-2	3	-2	/	/
COc1cc(CN2C[C@@H](CO)O[C@@H](n3cnc4c(NCc5ccco5)ncnc43)C2)cc(OC)c1OC	2	3	-2	/	/	1	/	/
CC1=NN(c2ccc(Cl)c(C(=O)O)c2)C(=O)C1	2	16	44*	36*	9	3	-2	6
COc1ccccc1NC(=O)CSCc1cc(=O)n2ccsc2n1	-1	3	-3	5	6	-14	/	/
COc1ccccc1NS(=O)(=O)c1ccc(C(=O)NCCCn2ccnc2)cc1	-1	-1	-8	3	4	7	/	/
CCN(C(=O)CSc1n[nH]c(-c2cc(Cl)ccc2OC)n1)C1CCS(=O)(=O)C1 (centres undefined)	5	1	-8	/	4	-9	/	/
Oc1ccc2ccccc2c1C=Nc1ccc(N2CCOCC2)cc1	0	29	31*	46*	/	-5	1	5
Cc1ccc(S(=O)(=O)N(C)CC(=O)N(C)Cc2cccs2)cc1	7	0	8	/	1	1	/	/
Nc1ccc(N(CCO)CCO)cc1	15	22	46*	59*	29	27*	-3	24	BSA TAMRA ctr=19;TCR-CD3 conf=12
SMILES	SIAE inh	mABHD4 FP	TDP2 inh	PAD4 inh	HTRA1 inhibitor	TCR CD3 inh	PAD4 confirm	TDP2 inh conf	others
COc1ccc2ccc3c(c2c1)N=C[C@]1(O3)N(C)c2ccccc2C1(C)C	7	1	41*	53*	22	11	6	0
Cc1nnc(N/N=C/c2c(Cl)cccc2Cl)n1N	2	-1	52*	33*	5	3	7	-5
O=C(O)C1CSC(c2ccncc2)N1 (centres undefined)	/	/	/	0	-5	/	/	/
Cc1[nH][nH]c(=O)c1C(c1ccc(-c2ccc(F)cc2)o1)c1c(C)[nH][nH]c1=O	4	5	60*	48*	1	-4	-20	20
CCN(CCO)c1ccc(NC(=S)Nc2cccc(S(=O)(=O)N(C)C)c2)cc1	12	29	36*	40*	25	0	-1	11
CCOc1cc(/C=N/Nc2ncnc(Cl)c2N)ccc1O	-1	10	-4	0	0	11	/	/
CC(=O)C1=C(C)NC2(O)c3ccccc3C(=O)C12O (centres undefined)	2	-1	5	-8	2	5	/	/
CC1CCCC(NC(=O)COC(=O)c2ccc([N+](=O)[O-])s2)C1C (centres undefined)	0	-2	32*	15*	29	-4	7	37*
Cn1ccc2c(N3c4ccccc4CCc4ccccc43)cc3c(c21)C1CCC3C1 (centres undefined)	10	17	0	/	/	-1	/	/
